The term logP denotes a log measure of how a compound divides between an organic and an aqueous phase. As a reminder, the IC50 is the concentration that gives 50% inhibition.

Consider six compounds from ChEMBL document CHEMBL1122000 (J Med Chem, 1982).

The species entered for series [1] is Rattus norvegicus. The series can be described thus: Duration of action of compound was determined at the AD99 dose level in rats. In kind it is functional. An outline of the steps:
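Rats, 10 per dose level; bases in saline vehicle given sc. Antagonism was followed in the hot-water tail-flick test at the AD99 dose, which was extrapolated from AD50 values. Duration of action is given in hours.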

The nature of series [2]: Partition coefficient (logP). It counts as physicochemical. To be noted: octanol/water.
For series [3], the system named is Rattus norvegicus. Kind of series: (§1) Antagonistic potency of compound after subcutaneous administration in rats. In kind it is functional.
The species entered for series [4] is Mus musculus. Kind of series: Concentration required for antagonistic activity of normorphine in the mouse vas deferens at the dose ratio of 2. In kind it is functional.
Series [5] deals with Rattus norvegicus. Described as §1. It counts as functional. An outline of the steps: (§2)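 Rats, 10 animals per dose level. Drugs were given as bases in saline vehicle, sc or orally. Antagonist activity was read in the hot-water tail-flick test. AD50 values were reported with limits.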
This is another data set of the same source.

Series [6] has as its system Rattus norvegicus. The series can be described thus: Antagonistic potency of compound after oral administration in rats. It counts as functional. An outline of the steps:
as §2

Series [7] is filed under the species Mus musculus. The series can be described thus: Concentration required for antagonistic activity of Met-enkephalin in the mouse vas deferens at the dose ratio of 2. It counts as functional.
For series [8], the species on record is Mus musculus. Kind of series: Concentration required for antagonistic activity of Met-enkephalin in the mouse vas deferens at the dose ratio of 2. It counts as functional.
Series [9] concerns the target T1, Opioid receptor (Rattus norvegicus, UniProt P33533+P34975+P33535). The series can be described thus: Inhibition of stereospecific [3H]diprenorphine binding to opioid receptors of rat brain homogenates by 50% in the absence of Na.
The target in series [10] is T1, Opioid receptor. The series can be described thus: Inhibition of stereospecific [3H]diprenorphine binding to opioid receptors of rat brain homogenates by 50% in the presence of Na.
The nature of series [11]: In vitro narcotic agonist potency of compound as ratio to normorphine (=1) was assessed in mouse vas deferens. It counts as functional.

Molecules are shown by their SMILES. Bounds are passed on as bounds.

The compound `C=CCN1CC[C@]23c4c5ccc(O)c4O[C@H]2C(=O)CC[C@@]3(OC)C1C5` gave a Duration in the series filed under Rattus norvegicus [1] of 4 h. Further, the logP in [2] (read-out: logP) was 2.52. Further, in the series with Rattus norvegicus [3], the AD99 amounted to 0.15 mg/kg. The values for the Concentration in the series listed under Mus musculus [4] and in the series filed under Mus musculus [7] were 0.46 ng/mL and 7.3 ng/mL, respectively. For the same compound, the AD50 is 0.041 mg/kg in the series with Rattus norvegicus [5] and over 30 mg/kg with Rattus norvegicus [6].
In the case of `C=CCN1CC[C@]23c4c5ccc(O)c4O[C@H]2C(=O)CC[C@@]3(OCC)C1C5`, the Duration in the series listed under Rattus norvegicus [1] was found to be 6 h. Besides, the logP in series [2] (read-out: logP) was found to be 3.05. The AD99 in the series with Rattus norvegicus [3] turned out to be 0.14 mg/kg. The values for the Concentration in the series listed under Mus musculus [4] and in the series filed under Mus musculus [8] were 0.33 ng/mL and 7.9 ng/mL, respectively. For the same compound, the AD50 in the series on Rattus norvegicus [5] was determined as 0.034 mg/kg; in the series with Rattus norvegicus [6], 3.8 mg/kg.
Regarding `CO[C@@]12CCC(=O)[C@@H]3Oc4c(O)ccc5c4[C@@]31CCN(CC1CC1)[C@@H]2C5`, the Duration in the series filed under Rattus norvegicus [1] came to 8 h. In series [2] (read-out: logP), the logP came out at 3.05. Besides, the IC50 on Opioid receptor [9] was 0.018 µM; on Opioid receptor [10] it was 0.016 µM. Moreover, the AD99 with Rattus norvegicus [3] stood at 0.25 mg/kg. Also, the Concentration in the series filed under Mus musculus [4] was found to be 0.26 ng/mL; in the series filed under Mus musculus [8], 11.5 ng/mL. Besides, the AD50 with Rattus norvegicus [5] worked out at 0.019 mg/kg; in the series with Rattus norvegicus [6], 4.4 mg/kg. Moreover, the Potency ratio in series [11] is listed as under 0.063.
`C=CCN1CC[C@]23c4c5ccc(O)c4O[C@H]2C(=O)CC[C@@]3(O)[C@H]1C5` [NALOXONE] displayed a Duration in the series listed under Rattus norvegicus [1] of 3 h. Besides, the logP in [2] (read-out: logP) is 1.91. In addition, the AD99 with Rattus norvegicus [3] stood at 0.1 mg/kg. In addition, the Concentration in the series listed under Mus musculus [4] turned out to be 0.51 ng/mL; in the series listed under Mus musculus [8] it was 10.1 ng/mL. In addition, the AD50 in the series on Rattus norvegicus [5] is 0.023 mg/kg; in the series with Rattus norvegicus [6] it was 13 mg/kg.
In the case of `CCO[C@@]12CCC(=O)[C@@H]3Oc4c(O)ccc5c4[C@@]31CCN(CC1CC1)C2C5`, the Duration in the series filed under Rattus norvegicus [1] turned out to be 4 h. For the same compound, the logP in [2] (read-out: logP) was 3.58. Moreover, the IC50 on Opioid receptor [9] was 0.008 µM; on Opioid receptor [10], 0.0038 µM. In the series on Rattus norvegicus [3], this compound yielded an AD99 of 0.14 mg/kg. The Concentration in the series listed under Mus musculus [4] came out at 0.07 ng/mL; in the series listed under Mus musculus [8] it was 4.1 ng/mL. Further, the AD50 turned out to be 0.005 mg/kg in the series on Rattus norvegicus [5] and 1.5 mg/kg with Rattus norvegicus [6]. For the same compound, in [11], the Potency ratio is under 0.12.
Compound `O=C1CC[C@@]2(O)[C@H]3Cc4ccc(O)c5c4[C@@]2(CCN3CC2CC2)[C@H]1O5` [NALTREXONE] displayed a Duration in the series listed under Rattus norvegicus [1] of 5 h. In addition, the logP in series [2] is given as 3.047. Further, the AD99 in the series on Rattus norvegicus [3] was found to be 0.05 mg/kg. Also, the values for the Concentration in the series filed under Mus musculus [4] and in the series listed under Mus musculus [8] were 0.165 ng/mL and 9 ng/mL, respectively. Moreover, the values for the AD50 in the series with Rattus norvegicus [5] and in the series with Rattus norvegicus [6] were 0.009 mg/kg and 1.35 mg/kg, respectively.
